Data on three compounds can be found in ChEMBL document CHEMBL1148553, “C8c-C15 monoseco-analogues of the phenanthroquinolizidine alkaloids julandine and cryptopleurine exhibiting potent anti-angiogenic properties” (Bioorg Med Chem Lett, 2006).

Test [1] is filed under the species Rattus norvegicus. Nature of the test: Inhibition of blood vessel growth in rat aorta at 10 ug/mL. The class given is functional. Put shortly: (§1)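 In vitro angiogenesis assay using rat aorta blood vessel fragments, with compounds dissolved in DMSO. The read-out is percent inhibition of blood vessel growth at each fixed test concentration.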
Another test has as its system HT-1376. Description: Cytotoxicity against human bladder carcinoma, HT1376 cells. The class given is functional, cell-based. The method in brief:
(§2)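 Dose-response proliferation assay over 0.16 to 20 µM (final) in tissue-culture plates. Cells were incubated 72 h at 37 °C in 5% CO2, and inhibition was read as Alamar Blue conversion by fluorescence at excitation/emission 544/590 nm.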

The next test deals with Ramos. Description: Cytotoxicity against human Burkitt lymphoma, RAMOS cells. The class given is functional, cell-based. The method in brief: as §2
For another test, the system named is BT-20. Nature of the test: Cytotoxicity against human breast carcinoma, BT20 cells. The class given is functional, cell-based. Put shortly:
as §2

The next test relates to TF-1. Description: Cytotoxicity against human erythroleukemia TF1 cells. The class given is functional, cell-based. Put shortly:
as §2

A further test deals with MAT-Ly-Lu. Description: Cytotoxicity against rat prostate carcinoma, MatLyLu cells. The class given is functional, cell-based. Put shortly:
as §2

The test system of a further test is A-375. Nature of the test: Cytotoxicity against human melanoma, A375 cells. The class given is functional, cell-based. The method in brief: as §2
For another test, the system named is MES-SA/Dx5. Nature of the test: Cytotoxicity against human uterine sarcoma, MES-SA-Dx5 cells derived from MES-SA. The class given is functional, cell-based. Put shortly: as §2
In the next test the test system is HCT-15. Nature of the test: Cytotoxicity against human colon carcinoma, HCT15 cells. The class given is functional, cell-based. Put shortly: as §2
In another test the test system is KHOS/NP. Description: Cytotoxicity against human osteosarcoma, KHOS-NP cells. The class given is functional, cell-based. The method in brief: as §2
For the next test, the system named is CTLL. Description: Cytotoxicity against murine cytotoxic T cells, CTLL2. The class given is functional, cell-based. To be noted: Mus musculus. The method in brief: as §2
The subject of the next test is A-431. Description: Cytotoxicity against human epidermoid carcinoma, A431 cells. The class given is functional, cell-based. Put shortly: as §2
Another test deals with MES-SA. Nature of the test: Cytotoxicity against human uterine sarcoma, MES-SA cells. The class given is functional, cell-based. Put shortly:
as §2

A further test relates to A549. Description: Cytotoxicity against human lung carcinoma, A549 cells. The class given is functional, cell-based. The method in brief: as §2
Another test relates to BUD-8. Description: Cytotoxicity against human fibroblast, BUD8 cells. The class given is functional, cell-based. The method in brief:
as §2

The next test deals with Daudi. Nature of the test: Cytotoxicity against human Burkitt lymphoma, DAUDI cells. The class given is functional, cell-based. Put shortly: as §2
The test system of a further test is MCF7. Nature of the test: Cytotoxicity against human breast carcinoma, MCF7 cells. The class given is functional, cell-based. Put shortly:
as §2

The next test relates to PA-1. Nature of the test: Cytotoxicity against human ovarian teratocarcinoma, PA1 cells. The class given is functional, cell-based. Put shortly:
as §2

The species entered for test [2] is Rattus norvegicus. Description: Inhibition of blood vessel growth in rat aorta at 100 ug/mL. The class given is functional. The method in brief:
as §1

The species named for test [3] is Rattus norvegicus. Description: Inhibition of blood vessel growth in rat aorta at 0.1 ug/mL. The class given is functional. The method in brief:
as §1

For test [4], the species on record is Rattus norvegicus. Description: Inhibition of blood vessel growth in rat aorta at 1 ug/mL. The class given is functional. Put shortly: as §1

Structures are written as SMILES.

Consider `COc1ccc2ccc3cc(OC)c(OC)cc3c2c1`, for which, in the test listed under Rattus norvegicus [1], testing at 10 µg/mL gave an inhibition of 42%. The IC50 in the test with HT-1376, in the test on Ramos, with BT-20, in the test with TF-1, with MAT-Ly-Lu and in the test on A-375 was above 20 µM in each case. The IC50 (in general, the concentration that gives 50% inhibition) in the test with MES-SA/Dx5 is above 20 µM; in the test on HCT-15, above 20 µM; in the test with KHOS/NP it was above 20 µM; with CTLL, 17.5 µM; with A-431, above 20 µM; in the test on MES-SA, above 20 µM. Moreover, the IC50 in the test on A549, in the test on BUD-8, with Daudi, in the test on MCF7 and in the test with PA-1 was above 20 µM throughout. Besides, in the test listed under Rattus norvegicus [2], the inhibition (usually the change of the read-out against control, counted positive when it falls) at 100 µg/mL is 83%.
For the compound `COc1ccc2c3c(c4cc(OC)c(OC)cc4c2c1)C[C@H]1CCCCN1C3` [CRYPTOPLEURINE], the half-inhibitory concentration (IC50) in the test with HT-1376 amounted to 0.004 µM; in the test with Ramos it was 0.003 µM; with BT-20, 0.003 µM; in the test with MAT-Ly-Lu, 0.003 µM; in the test with A-375, 0.003 µM; with MES-SA/Dx5, 0.003 µM. For the same compound, the IC50 amounted to 0.003 µM in the test on HCT-15; 0.01 µM with KHOS/NP; 0.003 µM in the test on A-431; 0.003 µM with MES-SA; 0.003 µM in the test with A549; 0.006 µM with BUD-8. The results for the IC50 with Daudi, in the test with MCF7 and with PA-1 were 0.002 µM, 0.003 µM and 0.002 µM, respectively.
`COc1ccc2c(CN(C)C)cc3cc(OC)c(OC)cc3c2c1`: testing at 10 µg/mL in the test listed under Rattus norvegicus [1] gave an inhibition of 100%. The IC50 in the test with HT-1376 was 7.88 µM; in the test with Ramos, 16.6 µM; with BT-20, 7.38 µM; with TF-1 it was 6.75 µM; in the test on MAT-Ly-Lu it was 17.3 µM; in the test on A-375, 7.1 µM. Moreover, the IC50 turned out to be 16.8 µM with MES-SA/Dx5; 8.27 µM in the test with HCT-15; 17.1 µM with KHOS/NP; 3.39 µM in the test with CTLL; 5.37 µM in the test with A-431; 9.1 µM in the test with MES-SA. For the same compound, the IC50 is 17 µM with A549; above 20 µM with BUD-8; 15.7 µM in the test on Daudi; 18.6 µM with MCF7; 4.16 µM in the test on PA-1. The same compound gave an inhibition at 0.1 µg/mL in the test listed under Rattus norvegicus [3] of 7%. The compound also came in with an inhibition at 1 µg/mL in the test listed under Rattus norvegicus [4] of 22%.
